Measured values reported in ChEMBL document CHEMBL4350961, “Discovery of Pyrrolo[3,2- d]pyrimidin-4-one Derivatives as a New Class of Potent and Cell-Active Inhibitors of P300/CBP-Associated Factor Bromodomain” (J Med Chem, 2019).
Calls of active or inactive are those of the source.

Experiments:
[1] = target: Tyrosine-protein kinase JAK3 (Homo sapiens) (UniProt P52333); assay: Inhibition of recombinant human JAK3 (781 to end residues) at 10 uM using GGEEEEYFELVKKKK as substrate measured after 40 mins in presence of [gamma33P]ATP by scintillation counting method
[2] = target: Serine/threonine-protein kinase Chk2 (Homo sapiens) (UniProt O96017); assay: Inhibition of recombinant human CHK2 (5 to end residues) at 10 uM using KKKVSRSGLYRSPSMPENLNRPR as substrate measured after 40 mins in presence of [gamma33P]ATP by scintillation counting method
Chain of Serine/threonine-protein kinase Chk2 (Homo sapiens) (O96017 whole entry): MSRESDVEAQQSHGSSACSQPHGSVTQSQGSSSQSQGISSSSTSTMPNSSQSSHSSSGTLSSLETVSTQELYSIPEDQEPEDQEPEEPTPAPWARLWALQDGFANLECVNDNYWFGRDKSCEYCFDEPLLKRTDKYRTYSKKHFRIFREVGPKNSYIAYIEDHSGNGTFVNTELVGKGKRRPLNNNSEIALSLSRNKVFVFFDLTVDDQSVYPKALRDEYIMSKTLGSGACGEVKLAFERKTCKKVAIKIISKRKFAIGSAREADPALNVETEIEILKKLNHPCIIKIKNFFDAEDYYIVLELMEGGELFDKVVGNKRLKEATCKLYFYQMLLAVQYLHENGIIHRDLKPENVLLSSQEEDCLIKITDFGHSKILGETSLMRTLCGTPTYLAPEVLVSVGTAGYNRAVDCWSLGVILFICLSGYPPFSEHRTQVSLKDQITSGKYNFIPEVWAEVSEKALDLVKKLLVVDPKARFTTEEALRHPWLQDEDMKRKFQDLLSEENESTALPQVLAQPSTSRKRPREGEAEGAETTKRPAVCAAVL

[3] = target: Serine/threonine-protein kinase PAK 5 (Homo sapiens) (UniProt Q9P286); assay: Inhibition of recombinant human PAK5 (425 to end residues) at 10 uM using RRRLSFAEPG as substrate measured after 40 mins in presence of [gamma33P]ATP by scintillation counting method
[4] = target: Ephrin type-A receptor 7 (Homo sapiens) (UniProt Q15375); assay: Inhibition of recombinant human EphA7 (613 to 909 residues) at 10 uM using KTFCGTPEYLAPEVRREPRILSEEEQEMFRDFDYIADWC as substrate measured after 40 mins in presence of [gamma33P]ATP by scintillation counting method
[5] = target: ALK tyrosine kinase receptor (Homo sapiens) (UniProt Q9UM73); assay: Inhibition of recombinant human ALK (1058 to end residues) at 10 uM using KKKSPGEYVNIEF as substrate measured after 40 mins in presence of [gamma33P]ATP by scintillation counting method
[6] = target: [Pyruvate dehydrogenase (acetyl-transferring)] kinase isozyme 2, mitochondrial (Homo sapiens) (UniProt Q15119); assay: Inhibition of human PDHK2 at 10 uM by radiometric method
Method in brief: (§1)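 Kinase panel of 422 kinases screened by Eurofins KinaseProfiler at a single test-compound concentration of 10 µM.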

[7] = test system: Mast/stem cell growth factor receptor Kit (Homo sapiens), P10721 [D816H]; assay: Inhibition of recombinant human c-Kit D816H mutant (544 to end residues) at 10 uM using GGMEDIYFEFMGGKKK as substrate measured after 40 mins in presence of [gamma33P]ATP by scintillation counting method
[8] = target: Proto-oncogene tyrosine-protein kinase Src (Homo sapiens) (UniProt P12931); assay: Inhibition of human Src (1 to 530 residues) using GGEEEEYFELVKKKK as substrate measured after 40 mins in presence of [gamma33P]ATP by scintillation counting method
[9] = target: Serine/threonine-protein kinase N2 (Homo sapiens) (UniProt Q16513); assay: Inhibition of human PRK2 (501 to end residues) using AKRRRLSSLRA as substrate measured after 40 mins in presence of [gamma33P]ATP by scintillation counting method; method in brief: as §1
[10] = target: Serine/threonine-protein kinase Chk1 (Homo sapiens) (UniProt O14757); assay: Inhibition of recombinant full length human CHK1 at 10 uM using KKKVSRSGLYRSPSMPENLNRPR as substrate measured after 40 mins in presence of [gamma33P]ATP by scintillation counting method
[11] = target: High affinity nerve growth factor receptor (Homo sapiens) (UniProt P04629); assay: Inhibition of human TrkA (440 to end residues) using KKKSPGEYVNIEFG as substrate measured after 40 mins in presence of [gamma33P]ATP by scintillation counting method
Chain of High affinity nerve growth factor receptor (Homo sapiens) (P04629 33-796 limits assumed): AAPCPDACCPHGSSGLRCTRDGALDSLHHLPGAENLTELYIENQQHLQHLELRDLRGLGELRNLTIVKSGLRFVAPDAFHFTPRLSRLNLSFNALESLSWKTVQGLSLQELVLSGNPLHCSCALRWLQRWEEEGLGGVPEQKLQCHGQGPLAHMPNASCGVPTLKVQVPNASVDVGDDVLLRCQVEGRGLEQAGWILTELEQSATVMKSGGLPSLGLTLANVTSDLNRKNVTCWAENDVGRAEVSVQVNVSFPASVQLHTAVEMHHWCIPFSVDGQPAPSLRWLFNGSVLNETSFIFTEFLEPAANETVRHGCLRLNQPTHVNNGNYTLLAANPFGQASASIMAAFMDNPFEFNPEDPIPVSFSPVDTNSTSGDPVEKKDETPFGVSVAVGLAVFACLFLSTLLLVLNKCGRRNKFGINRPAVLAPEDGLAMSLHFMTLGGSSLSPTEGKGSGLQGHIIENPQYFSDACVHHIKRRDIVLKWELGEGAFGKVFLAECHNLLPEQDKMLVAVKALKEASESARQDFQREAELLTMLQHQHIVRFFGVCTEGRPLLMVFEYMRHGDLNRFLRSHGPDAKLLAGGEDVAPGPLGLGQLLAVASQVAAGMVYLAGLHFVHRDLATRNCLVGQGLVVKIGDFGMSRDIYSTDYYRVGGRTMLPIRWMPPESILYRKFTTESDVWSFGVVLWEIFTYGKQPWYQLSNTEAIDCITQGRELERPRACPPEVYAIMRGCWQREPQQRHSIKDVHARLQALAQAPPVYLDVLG

[12] = species: Homo sapiens; assay: Inhibition of recombinant human DDR1 V833L mutant (492 to end residues) at 10 uM using KKKSPGEYVNIEFG as substrate measured after 40 mins in presence of [gamma33P]ATP by scintillation counting method
[13] = target: Ephrin type-A receptor 8 (Homo sapiens) (UniProt P29322); assay: Inhibition of recombinant human EphA8 (615 to 911 residues) at 10 uM using KTFCGTPEYLAPEVRREPRILSEEEQEMFRDFDYIADWC as substrate measured after 40 mins in presence of [gamma33P]ATP by scintillation counting method
[14] = target: Ephrin type-A receptor 1 (Homo sapiens) (UniProt P21709); assay: Inhibition of recombinant human EphA1 (568 to end residues) at 10 uM using KKKSPGEYVNIEF as substrate measured after 40 mins in presence of [gamma33P]ATP by scintillation counting method
[15] = target: Receptor-interacting serine/threonine-protein kinase 1 (Homo sapiens) (UniProt Q13546); assay: Inhibition of human RIPK1 (8 to 322 residues) using myelin basic protein as substrate measured after 120 mins in presence of [gamma33P]ATP by scintillation counting method; method in brief: as §1
Chain of Receptor-interacting serine/threonine-protein kinase 1 (Homo sapiens) (Q13546 whole entry, the tested form may be a part): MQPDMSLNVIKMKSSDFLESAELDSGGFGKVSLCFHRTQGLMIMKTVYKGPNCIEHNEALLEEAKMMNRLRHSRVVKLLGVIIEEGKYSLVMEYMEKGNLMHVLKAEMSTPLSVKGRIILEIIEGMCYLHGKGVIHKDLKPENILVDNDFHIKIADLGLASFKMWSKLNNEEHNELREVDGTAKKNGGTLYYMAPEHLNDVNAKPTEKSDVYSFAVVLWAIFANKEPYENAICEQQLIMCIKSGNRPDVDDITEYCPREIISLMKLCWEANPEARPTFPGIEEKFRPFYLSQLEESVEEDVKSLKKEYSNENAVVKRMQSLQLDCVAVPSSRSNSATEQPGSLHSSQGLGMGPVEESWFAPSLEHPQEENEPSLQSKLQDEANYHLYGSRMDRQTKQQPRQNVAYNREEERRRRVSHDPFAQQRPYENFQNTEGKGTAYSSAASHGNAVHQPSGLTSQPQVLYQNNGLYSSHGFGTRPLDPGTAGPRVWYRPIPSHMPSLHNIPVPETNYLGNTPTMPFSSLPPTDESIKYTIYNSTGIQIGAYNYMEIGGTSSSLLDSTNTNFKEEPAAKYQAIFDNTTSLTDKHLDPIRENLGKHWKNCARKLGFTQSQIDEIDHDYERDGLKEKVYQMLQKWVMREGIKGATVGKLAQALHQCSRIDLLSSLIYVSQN

[16] = target: CDC7/Cyclin B1 (Homo sapiens) (UniProt P14635+O00311); assay: Inhibition of recombinant full-length human CDC7/cyclinB1 at 10 uM using Histone H1 as substrate measured after 120 mins in presence of [gamma33P]ATP by scintillation counting method; assay type: protein-complex assay
[17] = target: Citron Rho-interacting kinase (Homo sapiens) (UniProt O14578); assay: Inhibition of recombinant human CRIK at 10 uM using KKLRRTLSVA as substrate measured after 120 mins in presence of [gamma33P]ATP by scintillation counting method
Chain of Citron Rho-interacting kinase (Homo sapiens) (O14578 whole entry): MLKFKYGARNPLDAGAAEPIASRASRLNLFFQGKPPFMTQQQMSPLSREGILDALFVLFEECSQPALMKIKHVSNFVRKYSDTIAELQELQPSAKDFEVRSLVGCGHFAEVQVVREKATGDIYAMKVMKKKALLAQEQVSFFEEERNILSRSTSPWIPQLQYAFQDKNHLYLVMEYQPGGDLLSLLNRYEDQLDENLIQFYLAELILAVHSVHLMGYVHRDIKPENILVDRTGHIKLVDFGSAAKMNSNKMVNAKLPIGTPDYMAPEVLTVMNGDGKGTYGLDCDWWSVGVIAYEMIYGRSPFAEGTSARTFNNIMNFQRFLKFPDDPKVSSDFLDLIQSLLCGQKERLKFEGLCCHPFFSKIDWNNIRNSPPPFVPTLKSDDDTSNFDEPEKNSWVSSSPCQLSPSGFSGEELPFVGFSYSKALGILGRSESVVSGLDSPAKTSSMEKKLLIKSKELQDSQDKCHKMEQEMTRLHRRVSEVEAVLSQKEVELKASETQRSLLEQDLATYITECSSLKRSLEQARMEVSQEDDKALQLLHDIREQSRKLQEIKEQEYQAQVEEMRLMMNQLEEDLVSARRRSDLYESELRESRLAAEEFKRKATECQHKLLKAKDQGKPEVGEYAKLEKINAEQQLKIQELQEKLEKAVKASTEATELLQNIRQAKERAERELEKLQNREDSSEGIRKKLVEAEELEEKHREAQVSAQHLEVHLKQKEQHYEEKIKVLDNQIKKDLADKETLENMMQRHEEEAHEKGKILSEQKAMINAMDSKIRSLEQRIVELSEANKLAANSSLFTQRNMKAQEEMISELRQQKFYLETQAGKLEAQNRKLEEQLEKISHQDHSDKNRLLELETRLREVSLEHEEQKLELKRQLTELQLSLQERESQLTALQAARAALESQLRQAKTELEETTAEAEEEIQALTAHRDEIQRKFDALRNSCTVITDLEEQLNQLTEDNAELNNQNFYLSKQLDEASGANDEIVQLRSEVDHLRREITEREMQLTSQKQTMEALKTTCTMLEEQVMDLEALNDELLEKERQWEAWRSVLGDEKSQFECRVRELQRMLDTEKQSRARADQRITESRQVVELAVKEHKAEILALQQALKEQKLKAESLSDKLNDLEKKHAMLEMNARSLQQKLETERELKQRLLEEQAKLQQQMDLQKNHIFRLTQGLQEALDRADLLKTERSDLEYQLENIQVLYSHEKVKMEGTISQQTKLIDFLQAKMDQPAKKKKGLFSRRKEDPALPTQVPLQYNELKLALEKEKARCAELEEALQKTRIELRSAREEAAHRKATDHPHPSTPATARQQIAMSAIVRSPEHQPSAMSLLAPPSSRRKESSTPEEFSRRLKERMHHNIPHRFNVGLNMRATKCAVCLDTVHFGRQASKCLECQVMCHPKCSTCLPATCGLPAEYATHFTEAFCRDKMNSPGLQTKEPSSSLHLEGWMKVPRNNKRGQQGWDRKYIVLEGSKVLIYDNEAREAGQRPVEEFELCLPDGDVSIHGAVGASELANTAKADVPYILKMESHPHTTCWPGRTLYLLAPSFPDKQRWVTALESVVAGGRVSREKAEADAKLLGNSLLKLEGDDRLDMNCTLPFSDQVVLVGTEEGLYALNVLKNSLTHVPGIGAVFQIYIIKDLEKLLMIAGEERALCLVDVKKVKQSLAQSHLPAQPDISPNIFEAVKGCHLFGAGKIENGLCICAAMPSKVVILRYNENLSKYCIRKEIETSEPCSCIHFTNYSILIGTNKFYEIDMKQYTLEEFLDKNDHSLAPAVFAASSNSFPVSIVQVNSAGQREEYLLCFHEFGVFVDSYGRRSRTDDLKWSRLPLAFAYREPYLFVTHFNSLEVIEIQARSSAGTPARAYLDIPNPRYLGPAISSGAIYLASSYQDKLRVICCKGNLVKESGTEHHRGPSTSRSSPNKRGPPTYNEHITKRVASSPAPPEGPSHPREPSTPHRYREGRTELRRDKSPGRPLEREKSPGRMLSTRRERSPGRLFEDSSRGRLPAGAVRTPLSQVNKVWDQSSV

[18] = target: Cyclin-dependent kinase 2/cyclin E1 (Homo sapiens) (UniProt P24864+P24941); assay: Inhibition of recombinant full-length human CDK2/cyclinE at 10 uM using histone H1 as substrate measured after 40 mins in presence of [gamma33P]ATP by scintillation counting method; assay type: protein-complex assay
[19] = target: Protein polybromo-1 (Homo sapiens) (UniProt Q86U86); assay: Binding affinity to human partial length PBRM1 bromodomain 2 (S178 to E291 residues) expressed in bacterial expression system at 1 uM by BROMOscan assay
Method in brief: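 BROMOscan bromodomain cross-screen run by an outside service, compound at 1 µM against 32 recombinant bromodomains. Binding given as percent of control.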

[20] = target: Tyrosine-protein kinase Fyn (Homo sapiens) (UniProt P06241); assay: Inhibition of recombinant full-length human FYN at 10 uM using Cdc2 peptide as substrate measured after 40 mins in presence of [gamma33P]ATP by scintillation counting method
[21] = target: Ephrin type-B receptor 1 (Homo sapiens) (UniProt P54762); assay: Inhibition of recombinant human EphB1 (564 to end residues) at 10 uM using KVEKIGEGTYGVVYK as substrate measured after 40 mins in presence of [gamma33P]ATP by scintillation counting method
Chain of Ephrin type-B receptor 1 (Homo sapiens) (P54762 whole entry): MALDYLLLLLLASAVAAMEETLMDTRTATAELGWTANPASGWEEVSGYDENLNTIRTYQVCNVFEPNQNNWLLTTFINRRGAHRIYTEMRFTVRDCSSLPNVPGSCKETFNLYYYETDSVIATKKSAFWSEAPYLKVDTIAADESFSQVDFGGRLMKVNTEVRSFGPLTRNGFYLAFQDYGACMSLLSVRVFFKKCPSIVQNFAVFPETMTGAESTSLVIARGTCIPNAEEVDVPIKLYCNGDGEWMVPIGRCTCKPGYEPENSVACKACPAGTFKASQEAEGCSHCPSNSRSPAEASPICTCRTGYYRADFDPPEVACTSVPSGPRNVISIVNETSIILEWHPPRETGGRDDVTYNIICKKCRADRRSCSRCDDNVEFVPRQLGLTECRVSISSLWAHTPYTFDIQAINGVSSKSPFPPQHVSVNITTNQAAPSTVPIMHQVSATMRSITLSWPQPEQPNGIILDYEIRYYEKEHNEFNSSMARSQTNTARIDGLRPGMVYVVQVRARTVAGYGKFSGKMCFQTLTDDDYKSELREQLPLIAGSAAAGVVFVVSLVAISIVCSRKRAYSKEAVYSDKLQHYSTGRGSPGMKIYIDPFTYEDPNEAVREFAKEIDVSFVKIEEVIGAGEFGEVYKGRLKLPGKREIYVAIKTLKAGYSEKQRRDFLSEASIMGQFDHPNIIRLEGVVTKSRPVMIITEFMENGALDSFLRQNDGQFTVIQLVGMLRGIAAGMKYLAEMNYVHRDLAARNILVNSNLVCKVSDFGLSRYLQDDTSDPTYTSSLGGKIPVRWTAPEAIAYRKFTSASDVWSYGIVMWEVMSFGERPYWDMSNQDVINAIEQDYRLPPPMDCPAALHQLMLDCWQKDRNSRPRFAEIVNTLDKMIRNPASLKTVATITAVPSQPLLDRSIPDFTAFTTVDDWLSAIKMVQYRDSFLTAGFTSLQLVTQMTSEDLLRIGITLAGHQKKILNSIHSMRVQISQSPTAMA

[22] = test system: Epidermal growth factor receptor (Homo sapiens), P00533 [T790M]; assay: Inhibition of recombinant human EGFR T790M mutant (696 to end residues) at 10 uM using GGMEDIYFEFMGGKKK as substrate measured after 40 mins in presence of [gamma33P]ATP by scintillation counting method
[23] = target: CDK4/Cyclin D3 (Homo sapiens) (UniProt P11802+P30281); assay: Inhibition of recombinant full-length human CDK4/cyclinD3 at 10 uM using Rb fragment as substrate measured after 40 mins in presence of [gamma33P]ATP by scintillation counting method; assay type: protein-complex assay

CN1C[C@H](Nc2nc3cc[nH]c3c(=O)n2C)C[C@H](c2ccc3c(c2)OCCO3)C1
inactive: inhibition [1] | inhibition [2] | inhibition [3] | inhibition [4] | inhibition [5] | inhibition [6] | inhibition [7] | inhibition [8] | inhibition [9] | inhibition [10] | inhibition [11] | inhibition [12] | inhibition [13] | inhibition [14] | inhibition [15] | inhibition [16] | inhibition [17] | inhibition [18] | Activity [19] | inhibition [20] | inhibition [21] | inhibition [22] | inhibition [23]
